In series [1] the target is human cytochrome bc1 (derived from HEK-293 cells) (Homo sapiens, UniProt P00156). As to the kind of experiment: Inhibition of human cytochrome bc1 activity. It is filed as biochemical.
The test system of series [2] is P. berghei oocysts in Anopheles stephensi. As to the kind of experiment: In vivo transmission blocking, mosquitoes fed on treated infected mice. The following applies: for inhibition at 10 mg/kg: read-out: inhibition of oocyst production. The method, boiled down: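 Mice at about 3% P. berghei parasitemia received a single oral dose of test compound (0.1–10 mg/kg) or vehicle. Female Anopheles stephensi fed on the mice 1 h after treatment. Midguts were dissected on day 10 post infection and examined for oocysts. Dihydroartemisinin and primaquine (10 mg/kg) were positive controls.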

Series [3] deals with P. berghei ookinete. The series can be described thus: In vitro ookinete assay. Format: cell-based. Conditions: read-out: IC50 ookinete production.
Series [4] deals with P. yoelii in CD1 Swiss mice. The following applies: for ED90: P. yoelii, 4-day test, oral, PEG400 vehicle.
In series [5] the test system is late stage IV - V P. falciparum gametocytes. As to the kind of experiment: Late stage gametocyte viability, high content imaging. It is filed as cell-based. The following applies: read-out: IC50 stage IV-V gametocyte viability.
Series [6] relates to P. falciparum strain 3D7 oocyst formation. The following applies: comparable SMFA; cited from earlier work.
Series [7] concerns P. falciparum strains (D6, 3D7, Dd2, W2, recent isolates from SE Asia, TM90-C2B). Format: cell-based, Plasmodium falciparum. The following applies: atovaquone-resistant clinical isolate TM90-C2B.
Series [8] concerns transgenic P. falciparum clone D10yDHOD. As to the kind of experiment: Susceptibility of transgenic clone expressing yeast DHOD. It is filed as cell-based, Plasmodium falciparum.
Series [9] relates to P. falciparum clinical isolates. As to the kind of experiment: Ex vivo susceptibility of clinical field isolates, modified WHO microtest. It is filed as cell-based, Plasmodium falciparum. Conditions: read-out: median EC50, Papua, Indonesia. In outline:
(§1)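 Isolates were taken from patients attending malaria clinics in southern Papua, Indonesia, and tested ex vivo by a modified WHO microtest. Median IC50 was reported separately for each species. Comparisons used the Wilcoxon rank sum test.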

Series [10] relates to P. vivax clinical isolates. Described as above. Format: cell-based, Plasmodium vivax. The following applies: read-out: median EC50, Papua, Indonesia. The method, boiled down:
as §1

For series [11], the system named is J774 mouse macrophages. It is filed as cell-based.
Series [12] deals with human foreskin fibroblasts (HFF). It is filed as cell-based.
Series [13] has as its system murine bone marrow derived hematopoietic progenitors (CFU-GM, BFUE, CFU-GEMM). Format: cell-based.
Series [14] deals with P. falciparum cytochrome bc1 (Plasmodium falciparum, UniProt Q02768). It is filed as biochemical. Conditions: read-out: IC50, nM P. falciparum cytochrome bc1; P. falciparum mitochondria.
Chain of P. falciparum cytochrome bc1 (Q02768 whole entry): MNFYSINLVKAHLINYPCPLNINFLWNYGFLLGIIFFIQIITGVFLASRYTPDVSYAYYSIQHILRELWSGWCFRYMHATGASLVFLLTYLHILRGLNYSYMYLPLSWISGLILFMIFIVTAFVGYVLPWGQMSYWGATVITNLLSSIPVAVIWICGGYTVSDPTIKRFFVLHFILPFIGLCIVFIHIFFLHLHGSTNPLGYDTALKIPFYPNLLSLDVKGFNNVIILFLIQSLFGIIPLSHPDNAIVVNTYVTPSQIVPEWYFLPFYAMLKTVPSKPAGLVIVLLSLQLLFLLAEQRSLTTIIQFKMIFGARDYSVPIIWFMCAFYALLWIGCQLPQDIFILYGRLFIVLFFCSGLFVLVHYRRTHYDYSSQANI
The subject of series [15] is P. falciparum. As to the kind of experiment: In vitro parasite reduction ratio. It is filed as cell-based.
The subject of series [16] is P. falciparum strains (D6, Dd2, TM90-C2B, V1/S). As to the kind of experiment: In vitro isobolar testing with proguanil, fixed combination ratios. Conditions: isobolar testing against 4 strains. It is filed as cell-based.
The subject of series [17] is P. berghei infected ICR mice. The series can be described thus: Thompson test, blood stage efficacy. Format: in vivo.
The subject of series [18] is P. falciparum. As to the kind of experiment: Immuno-deficient. It is filed as in vivo. The method, boiled down:
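NOD-scid IL2Rγnull-type immunodeficient mice were engrafted with human erythrocytes and infected with P. falciparum. The test compound was given orally daily for 4 consecutive days as a non-optimized suspension, not in PEG400 (3 vehicle mice, 11 treated). Parasitemia was measured by FACS, with Giemsa smears at 48 h. Blood levels were followed over 23 h after the first dose. ED90 was taken at day 7 versus vehicle. AUCED90 was estimated graphically from AUC0→23h versus log10 day-7 parasitemia for each mouse.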

For series [19], the system named is exoerythrocytic stages of P. berghei. The series can be described thus: In vitro liver stage assay, luciferase sporozoites on HEPG2 hepatoma cells. It is filed as cell-based. Conditions: read-out: EC50, luciferase expression, 44 h post infection. The method, boiled down: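 Luciferase-expressing P. berghei sporozoites were added to HepG2 hepatoma monolayers and allowed to infect for 1 h. A dilution series of the test compound was then added and plates were incubated at 37 °C. Luciferase was read 44 h post infection. EC50 came from a nonlinear logistic dose-response fit.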

Series [20] concerns P. cynomolgi liver schizonts. As to the kind of experiment: In vitro liver stage assay in primary rhesus hepatocytes. It is filed as cell-based. Conditions: read-out: IC50 liver schizonts, 6-day incubation.
The test system of series [21] is P. berghei (luciferase) sporozoite infections of BALB/c mice. The series can be described thus: In vivo liver stage, sporozoite infection with bioluminescence imaging. The following applies: per os one hour post infection. In outline: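 BALB/c mice (5 per group) were infected with luciferase-expressing P. berghei sporozoites. One hour later they received a single dose of test compound by gavage; untreated mice served as controls. For bioluminescence imaging at 44 h and on days 6 and 13, mice were injected with D-luciferin and anesthetized, tracking liver and blood stages.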

Series [22] has as its system P. falciparum (NF54) gametocytes (Stage I-II). As to the kind of experiment: Inhibition of early stage gametocyte development. Conditions: three days exposure of Stage I-II gametocytes. Format: cell-based.
In series [23] the test system is P. berghei oocyst formation in Anopheles stephensi mosquitoes. As to the kind of experiment: Oocyst formation after membrane feeding of drug-spiked infected blood. Format: in vivo. In outline:
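Mouse blood infected with GFP-expressing P. berghei was mixed with the test compound and placed at once in membrane feeders at 39 °C. It was offered to about 75 overnight-starved mosquitoes. After 7 days, fluorescent oocysts on dissected midguts were counted by semi-automated image capture and analysis. DMSO was the negative control.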

Series [24] concerns P. falciparum strain 3D7 oocyst formation. As to the kind of experiment: Standard membrane feeding assay. It is filed as in vivo.
Series [25] can be described thus: Pharmacokinetics in mice, intravenous and oral. It is filed as in vivo, mouse. The following applies: 0.3 mg/kg oral in PEG400. The method, boiled down: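 Non-fasted male Swiss outbred mice were used. The IV dose was 0.1 mg/kg, formulated in mouse plasma and given via the tail vein. The oral dose was 0.3 mg/kg by gavage, as a solution in undiluted PEG400.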
A short description of series [26]: Aqueous solubility, kinetic and thermodynamic methods. Format: physicochemical. The method, boiled down: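 Kinetic method: DMSO stock diluted into various media. Thermodynamic method: equilibrium solubility with physiologically relevant media and incubation time.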
Series [27] can be described thus: Metabolic stability in liver microsomes. Format: in vitro ADME. Conditions: in vitro incubation with liver microsomes, multiple species. (Microsomes from liver hold many membrane-bound enzymes, among them those of drug oxidation.)
Series [28] concerns major cytochrome P450 enzymes. As to the kind of experiment: Cytochrome P450 inhibition. Format: in vitro ADME. Conditions: at concentrations needed for efficacy.
The target of series [29] is hERG (human-Ether-a-go-go-Related Gene) channel (Homo sapiens, UniProt Q12809). It is filed as cell-based.
Chain of hERG (human-Ether-a-go-go-Related Gene) channel (Q12809 whole entry): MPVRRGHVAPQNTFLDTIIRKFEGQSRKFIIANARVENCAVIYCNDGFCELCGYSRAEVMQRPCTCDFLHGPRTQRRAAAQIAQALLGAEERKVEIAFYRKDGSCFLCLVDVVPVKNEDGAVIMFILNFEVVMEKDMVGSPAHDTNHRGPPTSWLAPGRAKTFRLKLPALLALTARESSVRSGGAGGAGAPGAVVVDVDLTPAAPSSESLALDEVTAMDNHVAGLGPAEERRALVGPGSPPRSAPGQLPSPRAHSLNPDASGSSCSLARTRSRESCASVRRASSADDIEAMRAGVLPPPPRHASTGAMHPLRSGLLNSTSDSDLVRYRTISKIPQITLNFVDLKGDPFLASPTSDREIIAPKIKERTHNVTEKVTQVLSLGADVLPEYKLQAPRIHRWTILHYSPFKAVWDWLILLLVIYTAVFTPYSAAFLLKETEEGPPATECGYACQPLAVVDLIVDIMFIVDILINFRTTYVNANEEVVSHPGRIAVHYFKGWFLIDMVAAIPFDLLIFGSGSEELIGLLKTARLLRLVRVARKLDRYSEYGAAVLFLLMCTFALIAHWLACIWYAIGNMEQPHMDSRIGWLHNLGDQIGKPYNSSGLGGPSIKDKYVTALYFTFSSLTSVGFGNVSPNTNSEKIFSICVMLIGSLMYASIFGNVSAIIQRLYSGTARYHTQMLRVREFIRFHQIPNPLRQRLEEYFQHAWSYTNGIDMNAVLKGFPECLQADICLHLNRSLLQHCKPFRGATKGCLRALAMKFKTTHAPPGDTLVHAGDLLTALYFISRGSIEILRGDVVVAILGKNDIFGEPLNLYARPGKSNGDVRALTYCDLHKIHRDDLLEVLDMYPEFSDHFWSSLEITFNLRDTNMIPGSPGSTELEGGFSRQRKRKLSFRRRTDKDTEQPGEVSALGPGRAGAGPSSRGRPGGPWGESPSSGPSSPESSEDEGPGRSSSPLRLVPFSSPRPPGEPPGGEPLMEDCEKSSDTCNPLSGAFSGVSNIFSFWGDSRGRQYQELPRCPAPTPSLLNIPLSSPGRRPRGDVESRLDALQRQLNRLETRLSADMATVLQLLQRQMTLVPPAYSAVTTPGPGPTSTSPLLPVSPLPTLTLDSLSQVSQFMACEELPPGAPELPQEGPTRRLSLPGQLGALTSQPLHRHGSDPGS
The test system of series [30] is 5-strain Ames bacterial assay. Format: cell-based.
Series [31] concerns 100 neurotransmitter receptors, peptide receptors, ion channels, reuptake sites, and enzymes.
Series [32] deals with two rat cell lines. The following applies: read-out: IC50 level, ATP levels; either of two rat cell lines, galactose medium.

In general, IC50 refers to the concentration needed to halve the response being measured. The term inhibition denotes the relative decrease from the control value, in per cent. The term EC50 denotes the concentration giving half of the maximal effect.

Where two headings read alike, the source gives them in different places. Bounds are passed on as bounds.

`Cc1[nH]c2ccccc2c(=O)c1-c1ccc(Oc2ccc(OC(F)(F)F)cc2)cc1` [ELQ-271]: the IC50 in series [1] (read-out: IC50 human cytochrome bc1, enzyme derived from HEK cells) amounted to 1990 nM.
As to `C[C@H]1[C@@H](O)O[C@@H]2O[C@@]3(C)CC[C@H]4[C@H](C)CC[C@@H]1[C@@]24OO3` [dihydroartemisinin], in [2], the inhibition at 10 mg/kg is 63.7%.
`COc1cc(NC(C)CCCN)c2ncccc2c1` (stereo not shown) [primaquine]: in series [2], the inhibition at 10 mg/kg is 95.4%.
In the case of `O=C1C(O)=C([C@H]2CC[C@H](c3ccc(Cl)cc3)CC2)C(=O)c2ccccc21` [Atovaquone, reference compound], the IC50 amounted to 460 nM in series [1] and 67 nM in series [3] (Plasmodium berghei, 24 h). In series [4], this compound showed an ED90 of 0.04 mg/kg/day.
As to `COc1ccc(C[C@H](N)C(=O)N[C@H]2[C@@H](O)[C@H](n3cnc4c(N(C)C)ncnc43)O[C@@H]2CO)cc1` [puromycin, reference compound], the 50% inhibitory concentration (IC50) in series [5] (Plasmodium falciparum, 72 h) worked out at 75.3 nM.
`C[C@H]1Cc2c([nH]c3cc(Cl)c(F)cc23)[C@@]2(N1)C(=O)Nc1ccc(Cl)cc12` [NITD609]: in series [6], the “concentration required to completely inhibit oocyst formation” value is recorded as 500 nM.
Take `COc1cc2[nH]c(C)c(-c3ccc(Oc4ccc(OC(F)(F)F)cc4)cc3)c(=O)c2cc1Cl` [ELQ-300]: in series [7], the “cross-resistance with atovaquone in TM90-C2B” value is recorded as 1.3 fold. Moreover, the “sensitivity of D10yDHOD transfectants” value in [8] was “insensitive”. Also, the half-maximal effective concentration (EC50) in series [9] is 14.9 nM; in series [10], 17.9 nM; in series [19], 1.02 nM. For the same compound, the half-maximal inhibitory concentration (IC50) was > 10000 nM in series [11]; > 10000 nM in series [12]; > 10000 nM in [13]; > 10000 nM in series [1] (read-out: IC50, nM human cytochrome bc1, derived from HEK-293 cells); 0.58 nM in [14]; ~100 nM in series [20]. Moreover, the half-inhibitory concentration (IC50) in series [5] (72 hr) is 71.9 nM; in series [3] (first 24 h of development, GFP endpoint), 56 nM; in series [29], > 11000 nM; in [32], > 100000 nM. Besides, the “time required to kill >99.9% of parasites” value in series [15] (10x EC50 concentration) is reported as “≈ 100 h”. For the same compound, in series [15] (exposure up to 120 hr), the speed of action entry is “slow-acting”. For the same compound, the interaction with proguanil result in [16] is listed as “strong pharmacological synergism”. Besides, the “curative blood stage dose” value in [17] (Thompson or Peter's tests) was 1 mg/kg. For the same compound, the “fifty percent effective dose (ED50)” value in series [17] (Thompson test, P. berghei, ICR mice) was determined as 0.016 mg/kg/day. In series [18] (SCID mice, oral daily for four days, suspension formulation), the “dose that reduced parasitemia by 90% at day 7 (ED90)” value came out at 5.9 mg/kg/day. In series [18] (SCID mouse model, blood), the “estimated exposure at the ED90 dose (AUCED90)” value is reported as 1.1 μg·h/mL/day. In addition, the “single dose that completely blocked infection” value in series [21] is recorded as ≥ 0.03 mg/kg. For the same compound, the “lowest exposure preventing gametocyte development to Stage IV” value in series [22] is ≤ 0.1 µM. Besides, the “reduction of oocyst burden in mosquito midguts” value in [23] (10 nM) was 19.2%. In series [23] (blood containing 100 nM), the “reduction of the total oocyst count relative to controls” value is given as 99.4%. Moreover, the oocyst formation entry in [23] (blood containing 1 μM drug) is “no oocysts formed”. Besides, the “concentration that completely blocked oocyst formation” value in series [24] (one of two independent studies) is reported as ≥ 10 nM. Moreover, the “reduction in oocyst formation” value in [24] (the other study, 10 nM) stood at 95.9%. The “dose that completely prevented transmission (oocyst development)” value in series [2] (single oral dose, feeding one hour after treatment) is given as ≥ 0.1 mg/kg. In series [25], the Tmax entry is “approximately 7.5 h”. Besides, the oral bioavailability entry in series [25] was “approximately 100%”. Further, in series [26], the aqueous solubility result is “low aqueous solubility”. The “stability to metabolic degradation by cytochrome P450 enzymes” value in series [27] was “highly stable”. In series [28], the “inhibition of the major cytochrome P450 enzymes” value was “did not inhibit”. Also, in series [30], the mutagenic potential result is given as “lacks mutagenic potential”. Further, in series [31], the “inhibition in screen of 100 targets” value was “did not observe any significant inhibition”. Further, the “non-recrudescence dose relative to atovaquone” value in series [4] (P. yoelii murine model) is on record as 30 times lower. The compound also had an ED90 in [4] of 0.15 mg/kg/day. In series [4] (mouse, in vivo), the AUCED90 is listed as 1.4 μg·h/mL/day. In [4] (mouse, in vivo, po), the “drug exposure (AUC0-24 h) in peripheral blood at the ED90” value came to 1400 ng·h/mL.

These data come from PMC4227885 (Science translational medicine, 2013).
